Laboratory results: ChEMBL document CHEMBL3259611, “Suppression of inflammatory responses by handelin, a guaianolide dimer from Chrysanthemum boreale, via downregulation of NF-κB signaling and pro-inflammatory cytokine production” (J Nat Prod, 2014)

Columns and labels:
Assay type in all cases: functional
RAW264.7 [1] = assay: Antiinflammatory activity in mouse RAW264.7 cells assessed as inhibition of LPS-induced PGE2 production at 20 uM administered 1 hr prior to LPS challenge measured after 20 hrs by EIA relative to control
Outline: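 RAW 264.7 cells plated at 3 × 10^5 cells/mL, pretreated with compound for 1 h, then stimulated with 1 μg/mL LPS for 20 h. PGE2 in the supernatant was measured by immunoassay kit. Mean ± SD of triplicates.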

RAW264.7 [2] = assay: Antiinflammatory activity in mouse RAW264.7 cells assessed as inhibition of LPS-induced nitric oxide production at 50 uM after 20 hrs by Griess assay relative to control; settings: RAW264.7, 20 h
Outline: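 Positive-control run in the same LPS (1 μg/mL, 20 h) RAW 264.7 system. Nitrite was quantified by Griess reaction at 540 nm against a sodium nitrite standard curve. Inhibition expressed relative to vehicle control.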

Rattus norvegicus = assay: Antiinflammatory activity in rat paw edema model assessed as inhibition of carrageenan-induced paw edema at 20 mg/kg, po administered 30 mins prior to carrageenan challenge measured after 4 hrs relative to vehicle-treated control
Outline: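 Male Sprague–Dawley rats (150–170 g, 5 weeks old); compound dissolved in 0.5% CMC-Na and given orally 30 min before subplantar injection of 0.1 mL 1% carrageenan suspension in saline into the right hind paw, with saline injected into the left. Paw volume read by plethysmometer at 0 h and up to 6 h; n = 6.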

Mus musculus = assay: Antiinflammatory activity in ICR mouse ear edema model assessed as inhibition of TPA-induced ear edema at 20 mg/kg, po administered 30 mins prior to TPA challenge measured after 4 hrs relative to vehicle-treated control
Outline: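 ICR mice (male, 18−20 g, 5 weeks old) dosed orally 30 min before TPA (1.0 μg in 20 μL acetone) was applied to inner and outer surfaces of the right ear. Killed by cervical dislocation after 4 h. Edema taken as the weight of a 5 mm punch biopsy of the right ear over the left. Ear homogenates were Western blotted for iNOS, COX-2 and IL-1β.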

Question: With `Cc1ccc(-c2cc(C(F)(F)F)nn2-c2ccc(S(N)(=O)=O)cc2)cc1` [CELECOXIB] as the compound, how does the inhibition (INH) (RAW264.7 [1]) read?
Answer: Its inhibition (INH) is 81%.

Question: How did the inhibition at 50 µM (RAW264.7 [2]) turn out when `CNC(=N)NCCC[C@H](N)C(=O)O` [TILARGININE] was run?
Answer: The inhibition at 50 µM was 74%.

Question: What does the source list for `COc1ccc2c(c1)c(CC(=O)O)c(C)n2C(=O)c1ccc(Cl)cc1` [INDOMETHACIN]?
Answer: inhibition in vivo at 20 mg/kg (Rattus norvegicus): 51%; inhibition in vivo at 20 mg/kg (Mus musculus): 53%
